This assay can be described thus: Hsp70 transcriptional activators, SAR follow-up, cell-based, HeLa, Hsp70 promoter luciferase, luminescence (AID 651950). The note with it: HeLa hsp70.1pr-luc reporter; at 99 µM (top of the series). In a few lines: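 Read-out: % activation relative to DMSO and MG132 controls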

The structures appear in SMILES notation. Active and inactive are the calls of the source. No rule for the calls is given here.

We go through nine molecules from PubChem BioAssay AID651950 (The Scripps Research Institute Molecular Screening Center, 2012).

As for `O=C1NC(=O)C(=C/C=C/c2ccco2)C(=O)N1`, the activation was -0.7% (active). For `O=C1NC(=O)N(Cc2ccccc2)C(=O)/C1=C/C=C/c1ccccc1` the value was -1.2% (active). For the molecule `COc1ccc(/C=C/C=C2C(=O)NC(=O)NC2=O)cc1`, the activation was -1.7% (active). In the case of `O=C1NC(=O)C(=C/C=C/c2ccc([N+](=O)[O-])cc2)C(=O)N1` it was -1.1% (active); in that of `O=C1NC(=O)C(=C/C=C/c2cccnc2)C(=O)N1`, 22.5% (inactive); in that of `CN(C)c1ccc(/C=C/C=C2C(=O)NC(=O)NC2=O)cc1`, 0.4% (inactive). For the molecule `C=CCN1C(=O)NC(=O)/C(=C/C=C/c2ccccc2)C1=O`, the activation was -1.7% (active). Regarding `O=C1NC(=O)C(=C/C=C/c2ccc(Br)cc2)C(=O)N1`, the activation is -0.8% (active). As for `O=C1NC(=O)C(=C/C=C/c2ccc(Cl)cc2)C(=O)N1`, the activation was -1.1% (active).
